In series [1] the test system is Rattus norvegicus. Briefly: Antiinflammatory activity against carrageenan-induced albino Sprague-Dawley rat paw edema model assessed as paw edema at 10 mg/kg, po pretreated for 1 hr followed by carrageenan challenge and measured at 2 hrs post-carrageenan injection (reference value: 36.4%). It counts as functional.
For series [2], the system named is Rattus norvegicus. Briefly: Antiinflammatory activity against carrageenan-induced albino Sprague-Dawley rat paw edema model assessed as paw diameter at 10 mg/kg, po pretreated for 1 hr followed by carrageenan challenge and measured immediately after carrageenan injection (reference value: 3.46 +/- 0.08 mm). Type of series: functional.
Series [3] concerns Rattus norvegicus. Put plainly: Antiinflammatory activity against carrageenan-induced albino Sprague-Dawley rat paw edema model assessed as paw diameter at 10 mg/kg, po pretreated for 1 hr followed by carrageenan challenge and measured at 1 hr post-carrageenan injection (reference value: 4.51 +/- 0.09 mm). Type of series: functional.
Series [4] deals with Rattus norvegicus. Put plainly: Antiinflammatory activity against carrageenan induced albino Sprague-Dawley rat paw edema model assessed as paw diameter at 10 mg/kg, po pretreated for 1 hr followed by carrageenan challenge and measured at 4 hrs post-carrageenan injection (reference value: 4.88 +/- 0.1 mm). Type of series: functional.
Series [5] in a line: Ulcerogenicity in albino rat assessed as mild hyperemia without ulceration at 10 mg/kg, po administered as single dose after 18 hrs of starvation challenge and measured after 4 hrs. It counts as toxicity, organism-based. The conditions noted are these: in vivo. A digest of the protocol:
(§1)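 Adult male albino rats fasted 18 h, then dosed orally at 10 mg/kg (saline control, reference drugs); six rats per group. Killed 4 h after treatment. Stomachs removed and examined macroscopically for hyperemia, single or multiple lesions, erosion, ulcer or perforation. Number of ulcers and occurrence of hyperemia recorded.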

For series [6], the target named is Prostaglandin G/H synthase 1 (Homo sapiens, UniProt P23219). Briefly: Inhibition of human COX1 assessed as reduction in PGF2alpha production using arachidonic acid as substrate preincubated with enzyme for 10 mins followed by substrate addition by ELISA. It counts as single protein.
The nature of series [7]: Ulcerogenicity in albino rat assessed as gastric lesions at 10 mg/kg, po administered as single dose after 18 hrs of starvation challenge and measured after 4 hrs. It counts as toxicity, organism-based. The note with it: in vivo. Put shortly:
as §1

Series [8] has as its system Rattus norvegicus. Put plainly: Antiinflammatory activity against carrageenan induced albino Sprague-Dawley rat paw edema model assessed as paw edema at 10 mg/kg, po pretreated for 1 hr followed by carrageenan challenge and measured at 1 hr post-carrageenan injection (reference value: 30.3%). It counts as functional.
For series [9], the system named is Rattus norvegicus. Put plainly: Antiinflammatory activity against carrageenan induced albino Sprague-Dawley rat paw edema model assessed as paw edema at 10 mg/kg, po pretreated for 1 hr followed by carrageenan challenge and measured at 3 hrs post-carrageenan injection (reference value: 38.4%). It counts as functional.
Series [10] has as its system Rattus norvegicus. Put plainly: Antiinflammatory activity against carrageenan induced albino Sprague-Dawley rat paw edema model assessed as paw edema at 10 mg/kg, po pretreated for 1 hr followed by carrageenan challenge and measured at 4 hrs post-carrageenan injection (reference value: 41%). Type of series: functional.
Series [11] has as its system Rattus norvegicus. Briefly: Antiinflammatory activity against carrageenan induced albino Sprague-Dawley rat paw edema model assessed as paw diameter at 10 mg/kg, po pretreated for 1 hr followed by carrageenan challenge and measured at 2 hrs post-carrageenan injection (reference value: 4.72 +/- 0.08 mm). Type of series: functional.
Series [12] concerns Rattus norvegicus. Briefly: Antiinflammatory activity against carrageenan induced albino Sprague-Dawley rat paw edema model assessed as paw diameter at 10 mg/kg, po pretreated for 1 hr followed by carrageenan challenge and measured at 3 hrs post-carrageenan injection (reference value: 4.79 +/- 0.1 mm). Type of series: functional.
Series [13] in a line: Ulcerogenicity in albino rat assessed as severity of gastric lesions at 10 mg/kg, po administered as single dose after 18 hrs of starvation challenge and measured after 4 hrs. Type of series: toxicity, organism-based. The conditions noted are these: in vivo. A digest of the protocol: as §1

Sequence of Prostaglandin G/H synthase 1 (P23219 whole entry): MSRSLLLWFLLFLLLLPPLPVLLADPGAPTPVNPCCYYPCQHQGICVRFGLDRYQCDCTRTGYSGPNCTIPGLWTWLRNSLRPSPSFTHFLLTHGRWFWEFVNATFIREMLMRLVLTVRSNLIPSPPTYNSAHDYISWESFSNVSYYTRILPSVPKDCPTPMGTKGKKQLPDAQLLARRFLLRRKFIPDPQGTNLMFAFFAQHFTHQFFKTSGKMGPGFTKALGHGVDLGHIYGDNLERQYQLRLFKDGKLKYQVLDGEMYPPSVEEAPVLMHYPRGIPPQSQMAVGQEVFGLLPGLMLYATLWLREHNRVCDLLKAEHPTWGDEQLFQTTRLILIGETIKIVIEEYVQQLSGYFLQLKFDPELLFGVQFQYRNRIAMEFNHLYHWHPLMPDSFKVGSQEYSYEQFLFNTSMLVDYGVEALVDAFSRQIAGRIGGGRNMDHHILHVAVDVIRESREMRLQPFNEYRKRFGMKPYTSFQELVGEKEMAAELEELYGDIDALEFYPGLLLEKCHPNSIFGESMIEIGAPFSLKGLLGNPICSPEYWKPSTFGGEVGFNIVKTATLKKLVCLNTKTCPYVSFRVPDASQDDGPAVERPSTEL

In the case of `Cc1cccc(/C=C/C2=NNC(=O)CC2)c1`, the Activity was 11.6% in the series on Rattus norvegicus [1]; 3.51 mm in the series on Rattus norvegicus [2]; 3.99 mm with Rattus norvegicus [3]; 3.8 mm in the series with Rattus norvegicus [4]; “Toxic” in [5]; 13.6% in the series with Rattus norvegicus [8]. In addition, the Activity with Rattus norvegicus [9] amounted to 10.2%; with Rattus norvegicus [10], 8.2%; in the series with Rattus norvegicus [11], 3.92 mm; with Rattus norvegicus [12], 3.84 mm. The IC50 – broadly, the concentration at which inhibition is half-maximal – in series [6] is 450 nM. Besides, the results for the UI in series [7] and in series [13] were 0.2 and 0.4, respectively.
For `Cc1cccc(/C=C/c2ccc(=O)[nH]n2)c1`, the Activity in the series on Rattus norvegicus [1] turned out to be 8.7%; in the series on Rattus norvegicus [2], 3.55 mm; in the series with Rattus norvegicus [3], 3.96 mm; in the series with Rattus norvegicus [4], 3.82 mm; in the series with Rattus norvegicus [8], 11.5%; in the series with Rattus norvegicus [9] it was 8.1%. Also, the Activity with Rattus norvegicus [10] is listed as 7.6%; in the series on Rattus norvegicus [11], 3.86 mm; with Rattus norvegicus [12] it was 3.84 mm. Moreover, the half-inhibitory concentration (IC50) in [6] was found to be 370 nM. Moreover, the UI in series [7] and in series [13] was 0 in each case.
As to `COc1ccccc1/C=C/C1=NN(c2ccc(F)cc2)C(=O)CC1`, the IC50 in [6] is 540 nM.
For `COc1ccccc1/C=C/c1ccc(=O)[nH]n1`, in [6], the IC50 amounted to 530 nM.
Turning to `COc1ccccc1/C=C/c1ccc(=O)n(-c2ccc(F)cc2)n1`, the Activity in the series with Rattus norvegicus [1] was 9.4%; with Rattus norvegicus [2], 3.59 mm; in the series on Rattus norvegicus [3], 3.97 mm; in the series on Rattus norvegicus [4], 3.85 mm; in the series on Rattus norvegicus [8] it was 10.5%; with Rattus norvegicus [9] it was 8%. Further, the Activity is recorded as 7.2% in the series on Rattus norvegicus [10], 3.93 mm with Rattus norvegicus [11] and 3.88 mm with Rattus norvegicus [12]. Further, the IC50 in series [6] was 700 nM. The UI in [7] and in series [13] was 0 in each case.
For `COc1ccccc1/C=C/c1ccc(=O)n(-c2ccccc2)n1`, the IC50 in series [6] was found to be 460 nM.
The same measure, in the same setting: for `COc1ccccc1/C=C/C1=NNC(=O)CC1` the value was 270 nM.
For `O=C1CCC(/C=C/c2cccnc2)=NN1`, the Activity in the series on Rattus norvegicus [1] is given as 9.3%; with Rattus norvegicus [2], 3.53 mm; in the series with Rattus norvegicus [3], 3.92 mm; in the series with Rattus norvegicus [4], 3.78 mm; with Rattus norvegicus [8] it was 11%; in the series with Rattus norvegicus [9], 7.9%. Moreover, the Activity in the series on Rattus norvegicus [10] was determined as 7%; in the series with Rattus norvegicus [11] it was 3.86 mm; in the series on Rattus norvegicus [12] it was 3.81 mm. In addition, the IC50 in series [6] came out at 750 nM. Also, the UI in [7] and in series [13] was 0 throughout.
Turning to `Cc1cccc(/C=C/C2=NN(c3ccc(F)cc3)C(=O)CC2)c1`, the IC50 in [6] is 210 nM.
On the same count and under the same terms, for `COc1ccccc1/C=C/C1=NN(c2ccccc2)C(=O)CC1` the value was 390 nM.
Still for that read-out and setting: for `Cc1cccc(/C=C/c2ccc(=O)n(-c3ccc(F)cc3)n2)c1` the value was 240 nM.
As for `Cc1ccc(-c2cc(C(F)(F)F)nn2-c2ccc(S(N)(=O)=O)cc2)cc1` [CELECOXIB], the Activity in the series with Rattus norvegicus [1] was determined as 11.4%; in the series with Rattus norvegicus [2], 3.48 mm; with Rattus norvegicus [3] it was 3.93 mm; with Rattus norvegicus [4] it was 3.78 mm; in the series on Rattus norvegicus [8], 12.9%; in the series on Rattus norvegicus [9], 10%. The results for the Activity in the series with Rattus norvegicus [10], with Rattus norvegicus [11] and in the series with Rattus norvegicus [12] were 8.6%, 3.88 mm and 3.83 mm, respectively. Moreover, the UI in series [7] is given as 2.7; in series [13], 6.2.
On to `COc1ccc2c(c1)c(CC(=O)O)c(C)n2C(=O)c1ccc(Cl)cc1` [INDOMETHACIN], for which the Activity in the series with Rattus norvegicus [1] is listed as 10.3%; in the series on Rattus norvegicus [2], 3.49 mm; in the series with Rattus norvegicus [3], 3.92 mm; in the series with Rattus norvegicus [4], 3.73 mm; with Rattus norvegicus [8] it was 12.3%; in the series on Rattus norvegicus [9], 9.4%. Further, the results for the Activity with Rattus norvegicus [10], in the series on Rattus norvegicus [11] and with Rattus norvegicus [12] were 8%, 3.85 mm and 3.81 mm, respectively. In addition, the UI in series [7] worked out at 8.3; in [13] it was 12.4.

Source of the values: ChEMBL document CHEMBL4346673, “Synthesis and biological evaluation of pyridazinone derivatives as selective COX-2 inhibitors and potential anti-inflammatory agents” (Eur J Med Chem, 2019).
